# Most compounds without a hit are left out; they make up all but 5.1% or so of the library.
# STAT1 inh – STAT1 signaling inhibitors, primary screen, cell-based, HTS, luciferase reporter; AID 920, 2007; inhibition, % at 5.5 µM; actives 0.35% (n = 200,000); NIH 3T3 STAT1-luciferase reporter, IFN-gamma, luminescence;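 active means inhibition above a set limit, the mean inhibition across all tested compounds plus 3 SD, cut at about 34% in these data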
# STAT1 act-1 – STAT1 signaling activators, primary screen, cell-based, HTS, luciferase reporter; actives 2.6% (n = 200,000); NIH 3T3 STAT1-luciferase reporter, IFN-gamma, luminescence; 100% = IFN-gamma alone, no compound; activation (% of control), % at 5.5 µM;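 active means activation above the screen-wide mean activation plus 3 SD, cut at about 130% in these data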
# APP 5'UTR act – activators of APP 5'UTR luciferase reporter, primary screen, SH-SY5Y cells; SH-SY5Y APP 5'UTR luciferase reporter, luminescence; zero percent = DMSO vehicle wells; activation, % at 2 µM; actives 1% (n = 190,000);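 active means activation above a set limit, based on mean plus 3 SD of controls, cut at about 140% in these data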
# NF-kB neuron act – activators of NF-kB expression in neurons, primary screen, cell-based, HTS; fold change at 12.5 µM; AID 1239, 2008; actives 1.6% (n = 190,000); human neuronal cells, NF-kB reporter expression; stronger effect = higher value; in the data active means fold change above about 3.3
# STAT3 inh – IL-6 driven STAT3 reporter inhibitors, primary screen, U3A cells, luciferase, luminescence, MLSCN library. IL-6 STAT3-luciferase reporter; host cell line lacks STAT1. inhibition, % at 5.5 µM. actives 0.89% (n = 190,000). AID 862, 2007;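 active means inhibition above the mean inhibition across all screened compounds plus 3 SD, cut at about 44% in these data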
# STAT3 act-1 – IL-6 driven STAT3 reporter potentiators, primary screen, U3A cells, luciferase, luminescence, MLSCN library; IL-6 STAT3-luciferase reporter; 100% = signal with IL-6 EC80 alone; actives 0.91% (n = 190,000); activation (% of control), % at 5.6 µM;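 active means activation above the screen-wide mean of compound activation plus 3 SD, cut at about 130% in these data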
#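 Test system: human U3A cells carrying STAT3-luciferase construct; control set: IL-6-only wells as 100% reference; timing: compound pre-incubation 1 h before IL-6, then 6 h stimulation at 37 °C; also added: IL-6 stimulus at 33 ng/mL final; evaluation: % activation versus median of IL-6-stimulated wells; detection: reporter luminescence signal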
# STAT3 act-2 – STAT3 reporter potentiators, retest of hits, confirmation, U3A cells, luciferase, luminescence. shares compounds with STAT3 act-1. IL-6 potentiation; U3A cells lack STAT1; 100 means same as IL-6 alone. potentiation (% of control), % at 5.7 µM. actives 64% (n = 1,200). AID 1267, 2008;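 active means percent activation of the STAT3 luciferase reporter above a set limit taken from the earlier primary screen, cut at about 130% in these data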
# NFkB act 2 – NF-kB reporter activators in human cells, counter-screen for STAT3 activator project; activation (% of control), % at 5.7 µM; shares compounds with STAT3 act-1; actives 11% (n = 1,200); NF-kappaB reporter activation; in the data active means activation above about 120%;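 further: reporter induced by TNF-alpha stimulation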
# STAT1 act-2 – STAT1 reporter activators, IFN-gamma induced, counter-screen for STAT3 activator project, cell-based, NIH 3T3, luciferase luminescence. actives 13% (n = 1,200). NIH 3T3 STAT1-luciferase reporter. activation (% of control), % at 5.7 µM. shares compounds with STAT3 act-1. AID 1318, 2008;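 active means activation above the solvent-only control well mean plus 3 SD, set per screening run, cut at about 120% in these data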
# A number is an active result; n = inactive; x = no result given.
SMILES,STAT1 inh,STAT1 act-1,APP 5'UTR act,NF-kB neuron act,STAT3 inh,STAT3 act-1,STAT3 act-2,NFkB act 2,STAT1 act-2
CCCC(=O)Nc1c(C(=O)OCC)[nH]c2ccccc12,n,n,n,n,n,169.1,149.4,n,n
CCCn1c2ccccc2c2cc(C(=O)O)ccc21,n,n,x,n,n,n,x,x,x
Cc1ccc(Nc2nc(Oc3ccc(=O)[nH]n3)nc(N(C)C)n2)cc1,n,n,n,n,n,n,x,x,x
O=C(O)CCC(=O)NNC(=O)c1cccs1,n,n,n,n,n,n,x,x,x
Cc1c(C(=O)Nc2ccc(Cl)cn2)oc2ccccc12,n,n,n,n,n,195.0,197.3,133.6,138.4
CC(C)N1C(=O)S/C(=C/c2cccnc2)C1=O,n,n,n,n,n,n,x,x,x
O=C(Nc1ccc(Cl)cn1)c1ccc2ccccc2n1,n,n,n,n,n,177.7,191.6,130.5,137.5
O=C(Nc1ccccc1)c1ccc2ccccc2n1,n,n,179.0,6.63,n,152.5,187.7,141.3,176.3
COc1ccc(-c2cc(C(F)(F)F)n3nc(C(=O)Nc4c(C)n(C)n(-c5ccccc5)c4=O)c(Cl)c3n2)cc1,n,n,n,n,n,n,x,x,x
COC(=O)c1sc(S(=O)(=O)Nc2ccc3cn[nH]c3c2)c(C(=O)OC)c1C,n,n,n,n,n,147,147,n,n
Cc1cc(NCCN2CCOCC2)n2ncc(-c3ccc(Cl)cc3)c2n1,n,n,n,x,n,n,x,x,x
CCOC(=O)c1[nH]c2ccccc2c1NC(=O)Nc1ccc(OC)cc1,n,n,n,n,n,141.3,142.6,n,n
COc1ccc2c(c1)CCc1sc(NC(=O)c3ccco3)nc1-2,n,n,n,n,n,n,x,x,x
COc1ccccc1/C=N/N(C(C)=O)c1nc(-c2ccc(F)cc2)cs1,n,n,n,n,n,194.2,185.2,125.7,150.1
COC(=O)c1ccccc1S(=O)(=O)Nc1ccc2cn[nH]c2c1,n,n,n,n,n,143,n,n,n
Cc1noc(C)c1C(=O)Nc1ccc2c(c1)CCC2,n,n,n,n,n,n,x,x,x
O=S(=O)(O)c1nnc2sc3ccccc3n12,n,n,n,n,n,n,x,x,x
CCOC(=O)c1[nH]c2ccccc2c1NC(=S)Nc1ccccc1C,n,n,n,n,n,151.5,155.1,n,n
Cc1cccc(/C=N/NC(=O)C(C)Nc2cccc3ccccc23)n1 (stereo not drawn),n,n,n,n,n,164,139,n,n
CC(C)CC(=O)NC(=S)Nc1nc(-c2ccccc2)cs1,n,n,n,n,n,144,140,n,n
Cc1ccc(Nc2nc(N)nc(CSC(=S)N3CCOCC3)n2)cc1,n,n,n,n,n,n,x,x,x
CSc1ccccc1NC(=O)C1CC(c2ccccc2O)=NO1 (stereo not drawn),n,n,n,n,n,137,n,n,n
Cc1cccc2nc(CSc3nc4[nH]ncc4c(=O)n3-c3ccccc3Cl)cc(=O)n12,n,n,n,n,n,136,152,n,n
COc1ccc(C(=O)CNc2ccc3ccccc3c2)cc1,n,n,n,n,n,142,n,n,n
